Only some compounds are listed: those with a hit (about 1.1% of all), similar ones and a draw of the others.
NPR2 activator: GC-B (human) receptor activation | P20594 | HEK293-GC-B cells, CNP EC30, cGMP TR-FRET; 0% at EC30 CNP, 100% saturating CNP | activation, % at 10 µM | 370,000 tested, 0.11% active;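 active means activation at 10 µM reaching about 35% in either raw or pattern-adjusted values, limit read from the data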
SKN-1 block: blocks SKN-1 activity in C. elegans; AID 624304; inhibition, % at 21.8 µM; 360,000 tested, 0.49% active; C. elegans VP596 Pgst-4::GFP/RFP ratio, acrylamide-induced, 24 h;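 active means interference check ratio from 0.5 to 1.5 plus GFP to RFP signal ratio inhibition reaching or exceeding a fixed threshold, cut at about 30% in these data, passing the limit was not always enough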
TbMetRS inhib: Trypanosoma brucei MetRS inhibition; purified T. brucei MetRS, ATP depletion, Kinase-Glo luminescence; inhibition, % at 11.9 µM; 360,000 tested, 0.4% active; AID 624268;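 active means inhibition above a per-plate cutoff of the control wells' mean inhibition plus 3 SD, cut at about 5.5% in these data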;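 further: 0% = DMSO wells median and 100% = median of wells with control inhibitor compound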
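technique = Kinase-Glo luminescence, ATP depletion format | system = purified MetRS (methionyl-tRNA synthetase) enzyme from Trypanosoma brucei | timing = 15 min preincubation, 2 h reaction, all 25 °C | evaluation = percent inhibition versus plate control medians | dosing = single dose, 11.9 µM final nominal, 0.9% final DMSO | also added = substrates ATP, L-methionine and bulk Escherichia coli tRNA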
A1 inh: inhibitors of the anti-apoptotic protein A1, read as caspase activation; MEF A1-2A-BIM cells, Caspase-Glo 3/7 luminescence, 3 h; percent of clofoctol response, vehicle zero; caspase activation, % (no concentration beside the values); 330,000 tested, 0.066% active; AID 2462;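 active means over half of replicate activation scores above 10%, or exactly half above 10 with the replicate mean above 10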
GC-A act: GC-A (human) enzyme activation | HEK293 GC-A cells, cGMP TR-FRET, EC30 ANP; 0% at EC30 ANP, 100% saturating ANP | activation, % at 10 µM | 370,000 tested, 0.14% active | AID 1671463; in the data active means activation above about 40%
MT1-MMP act inh: MT1-MMP (human) activation inhibition; GFP/RFP ratio change, % at 20 µM; 360,000 tested, 0.061% active; AID 651647; HT1080 RFP-PRO-GFP cells, GFP/RFP ratio fluorescence, overnight; percent of plate control window, DMSO zero;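 active means GFP/RFP ratio change of at least 30% with cell ATP level not reduced by more than half and red fluorescence within 50% of control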
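Test system: HT1080 cells expressing an RFP-PRO-GFP fluorescent reporter construct / Compound dosing: single-point 20 µM compound, 1% DMSO / Schedule: cells overnight before dosing, compound overnight, 37 °C, 5% CO2 / Evaluation: GFP/RFP fluorescence ratio / Control set: DMSO and RFP-L50D-GFP cell wells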
The depositor's hits bear a star.

Results for COc1ccc(C(=O)N(C)[C@H]2C[C@H]3c4[nH]c5cccc(-c6ccccc6)c5c4CCN3C[C@H]2[C@H](C)O)cc1 ?
NPR2 activator: 5; GC-A act: 11

How did N/C(=N\OC(=O)c1cc(Br)ccc1Cl)c1ccccn1 do in these assays?
NPR2 activator: -10; SKN-1 block: 47*; TbMetRS inhib: 0; A1 inh: 1; GC-A act: -5; MT1-MMP act inh: 2

How did O=C(COC(=O)c1ccc(Sc2ncn[nH]2)c([N+](=O)[O-])c1)Nc1ccc(Cl)c(Cl)c1 do in these assays?
NPR2 activator: -5; GC-A act: -2

How did CCC[C@H]1[C@@H](OC(=O)Oc2ccc([N+](=O)[O-])cc2)CC[C@@]23CCCN2C(=O)CCC[C@@H]13 do in these assays?
NPR2 activator: -14; GC-A act: -7

What do the screens show for `CC(C)(C)c1ccc(-c2nnc3sc(COc4ccccc4)nn23)cc1`?
NPR2 activator: -1; GC-A act: -3

What do the screens show for `COc1ccc(-c2c(Cc3ccccc3)nc(NC(=O)c3ccccc3F)n2C)cc1`?
NPR2 activator: 0; GC-A act: -1

Results for COc1ccccc1/C=C/C=N/Nc1cccc(C(=O)O)c1 ?
NPR2 activator: -2; SKN-1 block: -2; TbMetRS inhib: 1; A1 inh: -9; GC-A act: 54*; MT1-MMP act inh: 2

Results for COc1ccc(CN2CC(=O)N(c3cccc(Cl)c3)C2=S)cc1OC ?
NPR2 activator: 2; SKN-1 block: 0; TbMetRS inhib: -1; A1 inh: 0; GC-A act: 44*; MT1-MMP act inh: 1

What do the screens show for `CC(=O)Nc1ccc(NC(=O)C(C)OC(=O)CNC(=O)c2cccs2)cc1` (stereo not drawn)?
NPR2 activator: 2; SKN-1 block: 8; TbMetRS inhib: 0; A1 inh: 0; GC-A act: 3; MT1-MMP act inh: -1

How did O=C1CCC(CNc2ccccc2)N1c1ccccc1 (stereo not drawn) do in these assays?
NPR2 activator: -1; GC-A act: 0

What do the screens show for `CCOc1cc(/C=C2\SC(N)=NC2=O)ccc1O`?
NPR2 activator: -3; SKN-1 block: -2; TbMetRS inhib: -1; A1 inh: -1; GC-A act: -8; MT1-MMP act inh: -1

What do the screens show for `Cc1ccc(OCCSCc2nc3ccccc3[nH]2)cc1`?
NPR2 activator: -1; SKN-1 block: 13; TbMetRS inhib: 6.8*; A1 inh: 0; GC-A act: -3; MT1-MMP act inh: 1

How did COc1ccc(NC(=O)Nc2cccc3c2O[C@H](CN(C)S(=O)(=O)c2cccs2)[C@@H](C)CN([C@H](C)CO)C3=O)cc1 do in these assays?
NPR2 activator: 5; SKN-1 block: -6; TbMetRS inhib: 0; A1 inh: 0; GC-A act: -1; MT1-MMP act inh: 5

Results for CCCOc1ccc(C(=O)NNC(=S)NC(=O)CC)cc1 ?
NPR2 activator: 64*; SKN-1 block: -9; TbMetRS inhib: -1; A1 inh: 1; GC-A act: 3; MT1-MMP act inh: 5

Results for O=C1c2cc(Br)ccc2OC2C=CC=CC12 (stereo not drawn) ?
NPR2 activator: -3; SKN-1 block: 42*; TbMetRS inhib: 0; GC-A act: 1; MT1-MMP act inh: 3

Results for O=[N+]([O-])c1cc2no[n+]([O-])c2cc1N1CCCCC1 ?
NPR2 activator: 20; SKN-1 block: -2; TbMetRS inhib: 0; GC-A act: 42*; MT1-MMP act inh: 2

Results for Cc1cccc(CCNC(=O)c2ccc(Sc3ccccc3Cl)c([N+](=O)[O-])c2)c1 ?
NPR2 activator: -1; GC-A act: 2

Results for CCCC(=O)NCCCc1nc2ccccc2[nH]1 ?
NPR2 activator: -3; SKN-1 block: -9; TbMetRS inhib: -1; A1 inh: 0; GC-A act: 4; MT1-MMP act inh: 7
